Test results published in ChEMBL document CHEMBL1130289, “Polyanion inhibitors of human immunodeficiency virus and other viruses. 5. Telomerized anionic surfactants derived from amino acids” (J Med Chem, 1997).

Experiments:
Vero = experiment: Minimum cytotoxic concentration required to cause a microscopically detectable alteration of normal cell morphology in Vero cells; assay type: functional, Chlorocebus sabaeus
Outline: (§1)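 Uninfected E6SM, HeLa or Vero cells were exposed to compound and examined by microscopy. MCC is the lowest concentration causing a detectable alteration of normal cell morphology.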

Human betaherpesvirus 5 [1] = experiment: Concentration required to inhibit HCMV(Davis) induced cytopathicity in HEL cells by 50%; assay type: functional, organism-based; details: Human betaherpesvirus 5, HEL
Outline: (§2)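 Virus was added to the cell monolayers in the presence of compound. Incubation continued until the viral cytopathic effect was scored. IC50 is the concentration that reduced virus-induced cytopathicity by 50%.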

[2] = tested on: Mammalian orthoreovirus 1; experiment: Concentration required to inhibit reovirus-1 induced cytopathicity in Vero cells by 50%; assay type: functional, organism-based; details: Mammalian orthoreovirus 1, Vero; outline: as §2
Junin virus = experiment: Concentration required to inhibit Junin induced cytopathicity in Vero cells by 50%; assay type: functional, organism-based; details: Mammarenavirus juninense
HeLa = experiment: Minimum cytotoxic concentration required to cause a microscopically detectable alteration of normal cell morphology in HeLa cells; assay type: functional, Homo sapiens; outline: as §1
MT4 = experiment: Concentration required to reduce the viability of mock-infected MT-4 cells by 50%; assay type: functional; details: Homo sapiens
Outline: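 Mock-infected MT-4 cells were exposed to compound. CC50 is the concentration that reduced cell viability by 50%. Values are means of two separate experiments.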

[3] = tested on: Human immunodeficiency virus 2; experiment: Concentration required to inhibit HIV-2 induced cytopathicity in MT-4 cells by 50%; assay type: functional, organism-based; details: Human immunodeficiency virus 2, MT4
Outline: (§3)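 MT-4 cells were infected with HIV-1 (strain HTLV-IIIB/LAI) or HIV-2 (strain LAV-2 ROD) and exposed to compound. IC50 is the concentration that inhibited HIV-induced cytopathicity by 50%. Values are means of two separate experiments.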

CEM-4 = experiment: Cytotoxic concentration required to reduce the viability of uninfected cells by 50% after 5 days of incubation in the presence on CEM-4 cells.; assay type: functional; details: Homo sapiens, CEM-4, 120 h
Outline: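 Uninfected CEM-4 cells were incubated with compound for 5 days. CC50 is the concentration that reduced viability by 50%. Values average at least two separate experiments.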

Tacaribe virus = experiment: Concentration required to inhibit Tacaribe induced cytopathicity in Vero cells by 50%; assay type: functional, cell-based; details: Mammarenavirus tacaribeense
Semliki Forest virus = experiment: Concentration required to inhibit forest induced cytopathicity in Vero cells by 50%; assay type: functional, organism-based; outline: as §2
Vaccinia virus = experiment: Concentration required to inhibit Vaccinia induced cytopathicity in E6SM cells by 50%; assay type: functional, organism-based; details: Orthopoxvirus vaccinia
[4] = tested on: Human immunodeficiency virus 1; experiment: Inhibitory concentration required to inhibit HIV-induced cytopathicity in CEM-4 cells by 50% based in the MTT assay; Not active; assay type: functional, organism-based
[5] = tested on: Human immunodeficiency virus 1; experiment: Concentration required to inhibit HIV-1 induced cytopathicity in MT-4 cells by 50%; assay type: functional, organism-based; details: Human immunodeficiency virus 1, MT4; outline: as §3
E6SM = experiment: Minimum cytotoxic concentration required to cause a microscopically detectable alteration of normal cell morphology in E6SM cells; assay type: functional, Homo sapiens; outline: as §1
[6] = tested on: Vesicular stomatitis virus; experiment: Concentration required to inhibit vesicular stomatitis induced cytopathicity in E6SM cells by 50%; assay type: functional, organism-based
Coxsackievirus = experiment: Concentration required to inhibit Coxsackie induced cytopathicity in HeLa cells by 50%; assay type: functional, organism-based; outline: as §2
Human alphaherpesvirus 1 [7] = experiment: Concentration required to inhibit HSV-1 TK-(B2006) induced cytopathicity in E6SM cells by 50%; details: Human alphaherpesvirus 1, E6SM
Human respirovirus 3 = experiment: Concentration required to inhibit parainfluenza-3 induced cytopathicity in Vero cells by 50%; assay type: functional, organism-based; details: Human respirovirus 3, Vero; outline: as §2
[8] = tested on: Human immunodeficiency virus 1; experiment: Concentration required to inhibit by 50% syncytium formation between MOLT-4 cells and HIV-1(IIIB); assay type: functional, organism-based; details: Human immunodeficiency virus 1, MOLT-4
Outline: (§4)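 Uninfected MOLT-4 cells were co-cultured with HUT-78 cells chronically infected with HIV-1 (IIIB) or HIV-2 (ROD), in the presence of compound. The end point was syncytium formation, and IC50 is the concentration giving 50% inhibition. Values are means of two separate experiments.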

HEL = experiment: Minimum cytotoxic concentration required to cause a microscopically detectable alteration of normal cell morphology in HEL cells; assay type: functional, Homo sapiens
Sindbis virus = experiment: Concentration required to inhibit Sindbis induced cytopathicity in Vero cells by 50%; assay type: functional, organism-based; outline: as §2
[9] = tested on: Human immunodeficiency virus 2; experiment: Concentration required to inhibit by 50% syncytium formation between MOLT-4 cells and HIV-2 (ROD) infected HUT-78 cells; assay type: functional, organism-based; details: Human immunodeficiency virus 2, MOLT-4; outline: as §4
Human alphaherpesvirus 2 = experiment: Concentration required to inhibit HSV-2(G) induced cytopathicity in E6SM cells by 50%; details: Human alphaherpesvirus 2, E6SM
Human alphaherpesvirus 1 [10] = experiment: Concentration required to inhibit HSV-1(KOS) induced cytopathicity in E6SM cells by 50%; details: Human alphaherpesvirus 1, E6SM
Poliovirus 1 = experiment: Concentration required to inhibit Polio-1 induced cytopathicity in HeLa cells by 50%; assay type: functional, organism-based; details: Enterovirus C
Human betaherpesvirus 5 [11] = experiment: Concentration required to inhibit HCMV(AD169) induced cytopathicity in HEL cells by 50%; assay type: functional, organism-based; details: Human betaherpesvirus 5, HEL; outline: as §2
[12] = tested on: Human immunodeficiency virus 1; experiment: Inhibitory concentration required to inhibit HIV-induced cytopathicity in CEM-4 cells by 50% based in the MTT assay; assay type: functional, organism-based; details: Human immunodeficiency virus 1, CEM-4

CCCCCCCCCCCCSCCCCCCCCCCCCC(=O)NCCCCCCCCCCC(=O)[O-].[Na+]
MMC (Vero): >200 µg/mL | IC50 (Human betaherpesvirus 5 [1]): 35 µg/mL | IC50 [2]: > 200 µg/mL | IC50 (Junin virus): > 50 µg/mL | MMC (HeLa): >200 µg/mL | CC50 (MT4): 136 µg/mL | IC50 [3]: 47 µg/mL | CC50 (CEM-4): 37 µg/mL | IC50 (Tacaribe virus): > 50 µg/mL | IC50 (Semliki Forest virus): > 200 µg/mL | IC50 (Vaccinia virus): > 200 µg/mL | IC50 [4]: Not Active | IC50 [5]: 20 µg/mL | MMC (E6SM): >200 µg/mL | IC50 [6]: > 200 µg/mL | IC50 (Coxsackievirus): > 200 µg/mL | IC50 (Human alphaherpesvirus 1 [7]): > 200 µg/mL | IC50 (Human respirovirus 3): > 200 µg/mL | IC50 [8]: 50 µg/mL | MMC (HEL): >50 µg/mL | IC50 (Sindbis virus): > 200 µg/mL | IC50 [9]: 150 µg/mL | IC50 (Human alphaherpesvirus 2): > 200 µg/mL | IC50 (Human alphaherpesvirus 1 [10]): > 200 µg/mL | IC50 (Poliovirus 1): > 200 µg/mL | IC50 (Human betaherpesvirus 5 [11]): > 50 µg/mL

CCCCCCCCCCCCSCCCCCCCCCCCCCCCCCCCCCCCCCCCCCCCCCCCCCCCCC(=O)N(C)CCCCCCCCCCC(=O)[O-].[Na+]
CC50 (CEM-4): > 200 µg/mL | IC50 [4]: Not Active

CCCCCCCCCCCCSCCCCCCC(=O)NCCCCCCCCCCC(=O)NCC(=O)[O-].[Na+]
CC50 (CEM-4): 118 µg/mL | IC50 [4]: Not Active

CCCCCCCCCCCCSCCCCCCCCCCCCCCCCCCCCCCC(=O)N(CC)CCCCCCCCCCC(=O)[O-].[Na+]
CC50 (CEM-4): 50 µg/mL | IC50 [12]: 4 µg/mL

CCCCCCCCCCCCSCCCCCCCCCCC(=O)N(C)CCCCCCCCCCC(=O)[O-].[Na+]
MMC (Vero): >200 µg/mL | IC50 (Human betaherpesvirus 5 [1]): > 50 µg/mL | IC50 [2]: > 200 µg/mL | IC50 (Junin virus): > 50 µg/mL | MMC (HeLa): >200 µg/mL | CC50 (MT4): 128 µg/mL | IC50 [3]: 70 µg/mL | CC50 (CEM-4): > 200 µg/mL | IC50 (Tacaribe virus): > 50 µg/mL | IC50 (Semliki Forest virus): > 200 µg/mL | IC50 (Vaccinia virus): > 200 µg/mL | IC50 [4]: Not Active | IC50 [5]: 28 µg/mL | MMC (E6SM): >400 µg/mL | IC50 [6]: > 200 µg/mL | IC50 (Coxsackievirus): > 200 µg/mL | IC50 (Human alphaherpesvirus 1 [7]): > 200 µg/mL | IC50 (Human respirovirus 3): > 200 µg/mL | IC50 [8]: 150 µg/mL | MMC (HEL): >50 µg/mL | IC50 (Sindbis virus): > 200 µg/mL | IC50 [9]: 150 µg/mL | IC50 (Human alphaherpesvirus 2): 70 µg/mL | IC50 (Human alphaherpesvirus 1 [10]): > 200 µg/mL | IC50 (Poliovirus 1): > 200 µg/mL | IC50 (Human betaherpesvirus 5 [11]): > 50 µg/mL

CCCCCCCCCCCCSCCCCCCCCCCCCCCCCCCCCCCCCCCC(=O)N(C)CCCCCCCCCCC(=O)[O-].[Na+]
CC50 (CEM-4): > 200 µg/mL | IC50 [4]: Not Active

CCCCCCCCCCCCSCCCCCCCCCCCCCCCCCCC(=O)N(C)CCCCCCCCCCC(=O)[O-].[Na+]
CC50 (CEM-4): > 200 µg/mL | IC50 [4]: Not Active

CCCCCCCCCCCCSCCCCCCCCC(=O)NCCCCCCCCCCC(=O)[O-].[Na+]
CC50 (CEM-4): 29 µg/mL | IC50 [4]: Not Active

CCCCCCCCCCCCSCCCCC(=O)NCCCCCCCCCCC(=O)NC(CCC(=O)[O-])C(=O)O.[Na+] (stereo unspecified)
CC50 (CEM-4): > 100 µg/mL | IC50 [4]: Not Active

CCCCCCCCCCCCSCCCCCCCCCCCCCCC(=O)NCCCCCCCCCCC(=O)NCC(=O)[O-].[Na+]
CC50 (CEM-4): > 300 µg/mL | IC50 [12]: 15 µg/mL

CCCCCCCCCCCCSCCCCCCCCCCCCCCCCCCCCCCCCCCCCCCCCCCCCCCCCCCCCCCCCCCCCCCCCCCCCC(=O)N(CC)CCCCCCCCCCC(=O)NCCC(=O)[O-].[Na+]
CC50 (CEM-4): > 100 µg/mL | IC50 [4]: Not Active

CCCCCCCCCCCCSCCCCCCCCCCC(=O)N(CC)CCCCCCCCCCC(=O)NCC(=O)[O-].[Na+]
CC50 (CEM-4): > 100 µg/mL | IC50 [12]: 120 µg/mL

CCCCCCCCCCCCSCCCCCCCCC(=O)N(CC)CCCCCCCCCCC(=O)[O-].[Na+]
CC50 (CEM-4): 100 µg/mL | IC50 [12]: 25 µg/mL

CCCCCCCCCCCCSCCCCCCC(=O)NCCCCCCCCCCC(=O)NCCC(=O)[O-].[Na+]
CC50 (CEM-4): > 300 µg/mL | IC50 [4]: Not Active
